T cruzi growth-1 = blocks T. cruzi growth in NIH3T3 culture; hit rate 5.9% among 77,000; AID 624255; T. cruzi beta-gal in NIH3T3, GalScreen luminescence, 90 h; inhibition, % at 8.34 µM;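 active = mean inhibition above about 93%, with at least 55% of replicates each passing it, limit read from the data, passing the limit was not always enough; inconclusive = only one of those two conditions holds; inactive = neither condition holds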
GASC1 inh = inhibitors of human demethylase GASC-1 KDM4C. Q9H3R0. GST-KDM4C 2-372, H3K9me3 peptide, LANCE TR-FRET. inhibition, % at 12.5 µM. hit rate 0.15% among 96,000;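 active = mean replicate inhibition above about 25%, with at least 55% of replicates also reaching it, limit read from the data, passing the limit was not always enough; inconclusive = only one of those two conditions met; inactive = neither condition met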
Target sequence (Q9H3R0 2-372 limits assumed): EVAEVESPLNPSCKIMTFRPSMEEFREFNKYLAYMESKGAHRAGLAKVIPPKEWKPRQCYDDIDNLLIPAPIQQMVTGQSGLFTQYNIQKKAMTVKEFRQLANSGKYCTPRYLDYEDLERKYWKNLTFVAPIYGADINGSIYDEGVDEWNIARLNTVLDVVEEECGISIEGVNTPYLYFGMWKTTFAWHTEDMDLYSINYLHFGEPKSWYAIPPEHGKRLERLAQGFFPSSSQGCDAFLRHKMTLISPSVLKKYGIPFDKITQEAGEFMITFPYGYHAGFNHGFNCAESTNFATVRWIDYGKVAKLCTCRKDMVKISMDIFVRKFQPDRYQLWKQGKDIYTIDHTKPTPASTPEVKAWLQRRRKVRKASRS
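System: N-terminal GST-fused human GASC-1 (KDM4C) fragment, residues 2-372 / Amount: 10 nM GST-KDM4C in enzyme reaction / Also added: H3K9me3 peptide with Fe(II)/2OG / Times: 30 min demethylation and 1 h detection at room temperature / Signal: LANCE TR-FRET / Read-out basis: Fall in 671/618 emission ratio as inhibition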
IDH1 mut inh = IDH1 R132H (human) inhibition. O75874. AID 624101. hit rate 0.18% among 70,000. inhibition, % at 10 µM. IDH1 R132H reductase, diaphorase/resazurin fluorescence, 60 min; in the data active = inhibition above about 34%; inconclusive = no clear call, values can overlap the other calls; inactive = below about 11%;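 also: 0% = DMSO and 100% = no enzyme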
Target sequence (O75874 whole entry R132H): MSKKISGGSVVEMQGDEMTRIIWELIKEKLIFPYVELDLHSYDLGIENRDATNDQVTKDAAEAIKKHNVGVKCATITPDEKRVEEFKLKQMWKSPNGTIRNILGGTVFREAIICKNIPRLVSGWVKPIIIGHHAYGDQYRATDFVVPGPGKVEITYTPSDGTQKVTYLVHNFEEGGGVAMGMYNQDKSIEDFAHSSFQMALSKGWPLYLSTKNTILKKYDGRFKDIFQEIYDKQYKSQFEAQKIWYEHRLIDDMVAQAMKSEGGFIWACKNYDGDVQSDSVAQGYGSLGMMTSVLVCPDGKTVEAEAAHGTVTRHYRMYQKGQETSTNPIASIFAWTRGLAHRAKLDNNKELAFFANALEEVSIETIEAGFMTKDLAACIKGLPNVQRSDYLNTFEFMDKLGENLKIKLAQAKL
T cruzi growth-2 = Trypanosoma cruzi proliferation inhibition; inhibition, % at 8.35 µM; T. cruzi beta-gal in NIH3T3, GalScreen luminescence, 90 h; shares compounds with T cruzi growth-1; hit rate 72% among 5,600; AID 651739;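 active = mean replicate inhibition above about 95% and at least 55% of replicates individually reaching it, limit read from the data; inconclusive = only one of the two criteria is met; inactive = neither criterion is met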
T cruzi growth-3 = inhibitors of T. cruzi proliferation | inhibition, % at 2.09 µM | T. cruzi beta-gal in NIH3T3, GalScreen luminescence, 90 h | hit rate 21% among 5,600 | shares compounds with T cruzi growth-1 | AID 651740;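 active = mean inhibition above about 95%, with at least 55% of replicates also reaching it, limit read from the data; inconclusive = meets just one of the two conditions; inactive = meets neither condition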;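 also: plate controls were neutral control median for no effect and positive control median for full effect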
NIH3T3 tox = cytotoxicity in mouse NIH/3T3 fibroblasts; shares compounds with T cruzi growth-1; NIH/3T3 viability, CellTiter-Glo ATP luminescence, 90 h; cytotoxicity (signal decrease), % at 8.35 µM; hit rate 14% among 5,600; AID 651742;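 active = mean signal decrease across replicates above about 35% based on untreated-well scatter, with enough replicates individually passing, limit read from the data; inconclusive = no rule stated though some were filed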;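 also: 0% = median of neutral control wells and 100% = median of positive control wells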
3T3 cytotox 2 = kills mouse NIH/3T3 fibroblasts; shares compounds with T cruzi growth-1; NIH/3T3 viability, CellTiter-Glo ATP luminescence, 90 h; inhibition, % at 24.9 µM; hit rate 56% among 5,600;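 active = mean loss of cell viability signal at or above a set limit, and enough replicates individually reaching it; inconclusive = meets only the mean limit or only the replicate share; inactive = meets neither condition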;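 also: 0% = median of neutral control wells and 100% = median of positive control wells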
The depositor's hits bear a star; ? = inconclusive; nt = no result given; ! = a repeat was not active. The entries come from a sample that favours hits as a whole.

SMILES	T cruzi growth-1	GASC1 inh	IDH1 mut inh	T cruzi growth-2	T cruzi growth-3	NIH3T3 tox	3T3 cytotox 2
CCOc1ccc(NC(=O)CSc2nnc3c4c5c(sc4nc(SC)n23)CCC5)cc1	nt	nt	0.3	nt	nt	nt	nt
Cc1noc(C)c1NC(=O)Nc1cccc2c1O[C@@H](CN(C)Cc1ccncc1)[C@H](C)CN([C@@H](C)CO)C2=O	109.7*	1.4	2.1	-1.7	-0.4	-6.2	-7.6
CC(C(=O)Oc1cccc2cccnc12)N1C(=O)c2ccccc2C1=O (stereo unspecified)	nt	nt	-0.1	nt	nt	nt	nt
COc1ccc(S(=O)(=O)N(C)C[C@@H]2Oc3cc(-c4ccccc4OC)ccc3S(=O)(=O)N([C@H](C)CO)C[C@@H]2C)cc1	126.8*	-0.5	0.0	109.7*	81.6	32.1	63.2*
Cc1ccc(S(=O)(=O)N[C@@H]2CC[C@@H](CCNC(=O)Cc3ccccn3)O[C@H]2CO)cc1	?	2.4	0.0	26.3	17.5	-2.9	-20.6
CNC(=O)CN(c1ccc(Br)cc1)S(=O)(=O)c1ccc(C)cc1	nt	nt	0.0	nt	nt	nt	nt
C[C@@H]1CN([C@H](C)CO)C(=O)c2cc(NC(=O)Nc3ccc(F)cc3)ccc2O[C@@H](C)CCCCO[C@H]1CN(C)C(=O)Nc1ccccc1	48.3	-3.1	0.4	nt	nt	nt	nt
Cc1ccccc1-c1ccc([C@@H]2[C@@H](CO)N3CCCCN(C(=O)Nc4ccccc4)C[C@@H]23)cc1	70.8	-3.0	nt	nt	nt	nt	nt
C[C@@H]1CCCCO[C@@H](CN(C)C(=O)Nc2ccc(C(F)(F)F)cc2)[C@H](C)CN([C@@H](C)CO)C(=O)c2cc(NC(=O)Nc3ccc(C(F)(F)F)cc3)ccc2O1	115.7*	-0.7	-2.4	99.0*	113.0*	-17.4	-25.0
CCC(=O)N1CC[C@@H]2[C@H]1c1cc(-c3ccc(OC)cc3)ccc1N(C)[C@H]2CO	94.2	1.2	nt	nt	nt	nt	nt
C[C@H](CO)N1C[C@H](C)[C@H](CN(C)Cc2ccc(C(F)(F)F)cc2)Oc2c(NC(=O)Nc3ccc4c(c3)OCO4)cccc2C1=O	86.7	0.3	nt	nt	nt	nt	nt
CN(C)C(=O)c1cccc(-c2ccc([C@H]3[C@H](CO)N4CCCCN(Cc5cccnc5)C[C@@H]34)cc2)c1	100.7*	-0.6	nt	107.3*	90.9	-4.8	-5.7
Cc1ccc(S(=O)(=O)N[C@H]2CC[C@@H](CCNC(=O)Cc3ccccn3)O[C@H]2CO)cc1	79.0	1.3	0.4	nt	nt	nt	nt
C[C@@H]1CN([C@@H](C)CO)C(=O)Cc2cc(NC(=O)Nc3ccccc3)ccc2O[C@@H]1CN(C)Cc1ccncc1	56.6	-1.4	22.6	nt	nt	nt	nt
COc1ccc(S(=O)(=O)N(C)C[C@@H]2Oc3cc(-c4ccccc4OC)ccc3S(=O)(=O)N([C@@H](C)CO)C[C@@H]2C)cc1	125.9*	8.3	0.4	114.5*	100.1*	45.1*	24.7
CCOC(=O)c1c(NC(=O)Cn2cnc3ccccc3c2=O)sc(C)c1C	nt	nt	-0.1	nt	nt	nt	nt
COc1cccc(C#Cc2ccc([C@@H]3[C@@H](C#N)N(C(=O)C4CCC4)[C@H]3CO)cc2)c1	91.0	-0.6	nt	nt	nt	nt	nt
CCn1ccc(CNC(=O)Nc2cccc(C(F)(F)F)c2)n1	nt	nt	0.7	nt	nt	nt	nt
O=C(NC1CCCC1)N1CCCCN2[C@@H](CO)[C@@H](c3ccc(-c4ccccc4)cc3)[C@@H]2C1	?	-0.6	nt	98.4*	57.0	13.0	102.8*
C[C@@H]1CN([C@H](C)CO)C(=O)Cc2cc(NC(=O)Nc3cccc4ccccc34)ccc2O[C@@H]1CN(C)Cc1ccc(-c2ccccc2)cc1	97.9*	-3.1	2.0	111.8*	62.2	18.8	?
O=C(C[C@H]1CC[C@H]2[C@@H](COC[C@@H](O)CN2Cc2cc(F)ccc2F)O1)N[C@@H]1CCN(Cc2ccccc2)C1	99.3*	-0.4	nt	69.8	66.0	-4.7	-8.5
C[C@@H]1CCCCO[C@H](CN(C)Cc2ccc3c(c2)OCO3)[C@@H](C)CN([C@@H](C)CO)C(=O)c2cc(NC(=O)Nc3ccc(F)cc3)ccc2O1	104.6*	9.0	-1.1	102.5*	104.1*	12.6	105.1*
CCNS(=O)(=O)c1cc(C)ccc1-n1cnnn1	nt	nt	1.0	nt	nt	nt	nt
COC(=O)c1ccccc1NC(=O)COc1cccc(Cl)c1Cl	nt	nt	-0.1	nt	nt	nt	nt
Cc1ccc(NC(=O)CSc2nnnn2-c2ccc(Cl)c(C(=O)O)c2)cc1C	nt	nt	-0.1	nt	nt	nt	nt
SMILES	T cruzi growth-1	GASC1 inh	IDH1 mut inh	T cruzi growth-2	T cruzi growth-3	NIH3T3 tox	3T3 cytotox 2
CC(C)CC#Cc1ccc2c(c1)O[C@@H](CN(C)Cc1ccc(F)cc1)[C@H](C)CN([C@@H](C)CO)S2(=O)=O	36.3	-2.0	nt	nt	nt	nt	nt
CC(=O)c1cccc(NC(=O)CSc2nc(C)cc(=O)[nH]2)c1	nt	nt	0.4	nt	nt	nt	nt
COCC#Cc1ccc([C@@H]2[C@H]3CN(C(=O)CN(C)C)CCCCN3[C@H]2CO)cc1	109.1*	1.6	nt	?	13.3	-11.9	6.1
COc1ccccc1-c1ccc2c(c1)O[C@@H](CN(C)S(=O)(=O)c1ccccc1)[C@H](C)CN([C@@H](C)CO)S2(=O)=O	97.8*	nt	-0.6	104.4*	91.9	47.2*	37.6*
COc1ccccc1-c1ccc2c(c1)O[C@@H](CN(C)C)[C@@H](C)CN([C@H](C)CO)S2(=O)=O	-3.5	1.9	-0.5	nt	nt	nt	nt
CCn1nc(C)c(N=Cc2ccc(N(C)C)c(Br)c2)c1C	nt	nt	0.2	nt	nt	nt	nt
CCc1c(O)nc(SCC(=O)Nc2ccc(OC)cc2)n(-c2ccccc2)c1=O	nt	nt	-0.4	nt	nt	nt	nt
O=C(Cn1cc([N+](=O)[O-])cn1)Nc1ccc(F)cc1	nt	nt	-0.1	nt	nt	nt	nt
COc1ccccc1CNC(=O)C[C@@H]1CC[C@H]2[C@@H](COC[C@H](O)CN2Cc2ccc3c(c2)OCO3)O1	101.3*	2.0	nt	76.5	27.6	12.3	6.5
C[C@@H]1CCCCO[C@@H](CN(C)C(=O)Nc2ccccc2)[C@H](C)CN([C@@H](C)CO)C(=O)c2cc(NC(=O)Nc3ccc4c(c3)OCO4)ccc2O1	33.0	-1.2	nt	nt	nt	nt	nt
C[C@H](CO)N1C[C@H](C)[C@@H](CN(C)Cc2ccc(C(F)(F)F)cc2)Oc2ccc(NS(=O)(=O)c3ccc(Cl)cc3)cc2C1=O	64.1	5.4	nt	nt	nt	nt	nt
CC(C)NC(=O)Nc1ccc2c(c1)C(=O)N([C@@H](C)CO)C[C@@H](C)[C@H](CN(C)Cc1ccccc1)OCCCC[C@H](C)O2	102.0*!	0.4	1.5	63.8	-3.3	-18.0	12.4
O=C(c1ccc(F)cc1)N1CCCCN2[C@H](C1)[C@@H](c1ccc(-c3ccc(F)cc3)cc1)[C@@H]2CO	97.7*	nt	nt	103.0*	51.5	42.5*	103.2*
C[C@@H]1CN([C@@H](C)CO)C(=O)Cc2cc(NC(=O)CCN3CCOCC3)ccc2O[C@@H]1CN(C)Cc1ccc(C(F)(F)F)cc1	12.2	1.0	3.5	nt	nt	nt	nt
CCCC#Cc1ccc2c(c1)O[C@@H](CN(C)Cc1ccncc1)[C@@H](C)CN([C@H](C)CO)S2(=O)=O	113.8*	5.8	0.2	104.8*	90.0	31.5	-1.7

Screening data as filed in PubChem.
